This is an account of results in ChEMBL document CHEMBL2406980, “Non hemolytic short peptidomimetics as a new class of potent and broad-spectrum antimicrobial agents” (Bioorg Med Chem Lett, 2013).

Converted amounts (≈) assume the structure as drawn. The source made the active and inactive calls. The rule behind the calls is not given here. Where a SMILES comes first, the peptide text is derived from it.

As usually defined, the MIC is the lowest concentration found to suppress growth.

For data set [1], the system named is Staphylococcus aureus. As to the kind of experiment: Antibacterial activity against Staphylococcus aureus KCTC 1621 assessed as growth inhibition at 50 ug/ml preincubated with trypsin for 1 hr followed by 18 to 20 hrs incubation in bacterial culture by broth microdilution method. Type of data set: functional, organism-based. The essentials: (§1)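 Peptides are pretreated with trypsin, then residual antibacterial activity is measured by broth microdilution. Remaining intact peptide at each degradation time is followed separately by analytical RP-HPLC after trypsin treatment.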
A general note: Dilution methods test growth across graded concentrations, often in twofold steps.

Data set [2] deals with Escherichia coli. As to the kind of experiment: Antibacterial activity against Escherichia coli KCTC 1682 assessed as growth inhibition at 50 ug/ml preincubated with trypsin for 1 hr followed by 18 to 20 hrs incubation in bacterial culture by broth microdilution method. Type of data set: functional, organism-based. The method in brief: as §1
Data set [3] has as its system Staphylococcus aureus. As to the kind of experiment: Antibacterial activity against methicillin-resistant Staphylococcus aureus CCARM 3095 assessed as growth inhibition after 18 to 20 hrs by broth microdilution method. The data set is classed as functional.
For data set [4], the system named is Staphylococcus aureus. As to the kind of experiment: Antibacterial activity against methicillin-resistant Staphylococcus aureus CCARM 3090 assessed as growth inhibition after 18 to 20 hrs by broth microdilution method. Type of data set: functional.
Data set [5] in a line: Hemolytic activity in human RBC after 1 hr. As to conditions: erythrocyte. Type of data set: ADME, cell-based. The method in brief:
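Human erythrocytes are exposed to peptide, and HC10 is taken as the peptide concentration producing 10% hemolysis. If no hemolysis is detected at the top concentration tested, twice that maximum is used for the therapeutic index.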

In data set [6] the test system is Staphylococcus aureus. In words: Antibacterial activity against methicillin-resistant Staphylococcus aureus CCARM 3089 assessed as growth inhibition after 18 to 20 hrs by broth microdilution method. Type of data set: functional.
The test system of data set [7] is Staphylococcus aureus. As to the kind of experiment: Antibacterial activity against Staphylococcus aureus KCTC 1621 assessed as growth inhibition after 18 to 20 hrs by broth microdilution method. The data set is classed as functional. The essentials:
(§2)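 MIC by broth microdilution against a four-strain panel: E. coli and P. aeruginosa (Gram-negative), S. epidermidis and S. aureus (Gram-positive). Values are given in mass and molar units. Where no activity occurs at the top concentration, twice that maximum is used in the geometric-mean MIC calculation.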

Data set [8] relates to Staphylococcus epidermidis. As to the kind of experiment: Antibacterial activity against Staphylococcus epidermidis KCTC 1917 assessed as growth inhibition after 18 to 20 hrs by broth microdilution method. The data set is classed as functional. The method in brief: as §2
Another data set deals with Pseudomonas aeruginosa. As to the kind of experiment: Antibacterial activity against Pseudomonas aeruginosa KCTC 1637 assessed as growth inhibition after 18 to 20 hrs by broth microdilution method. The data set is classed as functional. The essentials: as §2
For data set [9], the system named is Escherichia coli. In words: Antibacterial activity against Escherichia coli KCTC 1682 assessed as growth inhibition after 18 to 20 hrs by broth microdilution method. Type of data set: functional. The essentials: as §2
For data set [10], the system named is Staphylococcus aureus. In words: Antibacterial activity against Staphylococcus aureus KCTC 1621 assessed as obvious disruption of cellular structure at 10 X MIC after 1 hr by transmission electron microscopic analysis. Type of data set: functional, organism-based. The essentials: (§3)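 Peptide-treated E. coli and S. aureus are negatively stained and examined by transmission electron microscopy for cell rupture and release of internal material. Comparisons are made with untreated cells, with LL-37 as a positive lysis control.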

The subject of data set [11] is Escherichia coli. In words: Antibacterial activity against Escherichia coli KCTC 1682 assessed as obvious disruption of cellular structure at 10 X MIC after 1 hr by transmission electron microscopic analysis. The data set is classed as functional, organism-based. The method in brief: as §3

Consider `CC[C@H](C)[C@H](NC(=O)CN)C(=O)NCC(=O)N[C@@H](C)C(=O)N[C@H](C(=O)N[C@@H](CC(C)C)C(=O)N[C@@H](CCCCN)C(=O)N[C@H](C(=O)N[C@@H](CC(C)C)C(=O)N[C@H](C(=O)N[C@H](C(=O)NCC(=O)N[C@@H](CC(C)C)C(=O)N1CCC[C@H]1C(=O)N[C@@H](C)C(=O)N[C@@H](CC(C)C)C(=O)N[C@H](C(=O)N[C@@H](CO)C(=O)N[C@@H](Cc1c[nH]c2ccccc12)C(=O)N[C@H](C(=O)N[C@@H](CCCCN)C(=O)N[C@@H](CCCNC(=N)N)C(=O)N[C@@H](CCCCN)C(=O)N[C@@H](CCCNC(=N)N)C(=O)N[C@@H](CCC(N)=O)C(=O)N[C@@H](CCC(N)=O)C(N)=O)[C@@H](C)CC)[C@@H](C)CC)[C@@H](C)O)[C@@H](C)O)C(C)C)C(C)C`, for which the “growth inhibition (GI)” value with Staphylococcus aureus [1] and in the data set on Escherichia coli [2] was “inactive” in each case.

Turning to `N=C(N)NCCC[C@H](NC(=O)[C@@H](N)Cc1c[n+](CCCC2CCCCC2)cn1CCCC1CCCCC1)C(N)=O`, the “growth inhibition (GI)” value in the data set with Staphylococcus aureus [1] and with Escherichia coli [2] was “Active” in each case. Also, the minimal inhibitory concentration (MIC) amounted to 14.3 µM in the data set with Staphylococcus aureus [3]; 28.6 µM with Staphylococcus aureus [4]; 14.3 µM in the data set on Staphylococcus aureus [6]; 14.3 µM in the data set on Staphylococcus aureus [7]; 14.3 µM in [8]; 57.2 µM in the data set with Pseudomonas aeruginosa. In the data set on Escherichia coli [9], the MIC was greater than 114 µM. In data set [5], the HC10 was greater than 457.6 µM.

As for `N=C(N)NCCC[C@H](NC(=O)[C@H](Cc1cncn1CCCC1CCCCC1)NC(=O)[C@@H](N)CCCNC(=N)N)C(N)=O`, the “growth inhibition (GI)” value with Staphylococcus aureus [1] and in the data set on Escherichia coli [2] was “inactive” each time. Besides, the minimal inhibitory concentration (MIC) was 54.1 µM (≈ 32 µg/mL) in the data set with Staphylococcus aureus [3]; greater than 54.1 µM in the data set on Staphylococcus aureus [4]; 54.1 µM (≈ 32 µg/mL) in the data set with Staphylococcus aureus [6]; 13.5 µM (≈ 7.98 µg/mL) in the data set on Staphylococcus aureus [7]; 13.5 µM (≈ 7.98 µg/mL) in data set [8]; 108 µM (≈ 63.9 µg/mL) in the data set with Pseudomonas aeruginosa. For the same compound, the minimal inhibitory concentration (MIC) in the data set on Escherichia coli [9] was 108 µM (≈ 63.9 µg/mL). Also, the HC10 in data set [5] was greater than 432.9 µM.

Turning to `N=C(N)NCCC[C@H](NC(=O)[C@@H](N)CCCNC(=N)N)C(=O)N[C@@H](Cc1c[n+](CCCC2CCCCC2)cn1CCCC1CCCCC1)C(N)=O`, the “growth inhibition (GI)” value with Staphylococcus aureus [1] and with Escherichia coli [2] was “Active” throughout. The minimum inhibitory concentration (MIC) in the data set on Staphylococcus aureus [3] was found to be 5.6 µM; with Staphylococcus aureus [4], 11.2 µM; in the data set on Staphylococcus aureus [6] it was 5.6 µM; in the data set on Staphylococcus aureus [7], 5.6 µM; in data set [8] it was 5.6 µM; with Pseudomonas aeruginosa, 11.2 µM. In addition, in the data set on Escherichia coli [9], the MIC was 5.6 µM. In data set [5], this compound had an HC10 greater than 358 µM.

Consider `N=C(N)NCCC[C@H](NC(=O)[C@H](Cc1c[nH]c2ccccc12)NC(=O)[C@H](CCCNC(=N)N)NC(=O)[C@@H](N)Cc1c[nH]c2ccccc12)C(N)=O` (H-WRWR-NH2), for which the HC10 in data set [5] was greater than 364.5 µM.

Consider `NC(=O)[C@H](CCCN=C(N)N)NC(=O)[C@H](Cc1c[nH]c2ccccc12)NC(=O)[C@@H](N)CCCN=C(N)N` (H-Arg-Trp-Arg-NH2), for which, in data set [5], the HC10 was greater than 495.8 µM. Besides, the MIC (in the data set on Staphylococcus aureus [7]; in data set [8]; in the data set on Pseudomonas aeruginosa; with Escherichia coli [9]) was greater than 124 µM in each case.

Turning to H-WRWRWR-NH2 [listing 1 of 2 here], the minimal inhibitory concentration (MIC) stood at 7.7 µM in the data set on Staphylococcus aureus [7], 7.7 µM in data set [8], 15.3 µM with Pseudomonas aeruginosa and 3.8 µM in the data set on Escherichia coli [9].

Take `NC(=O)[C@H](CCCN=C(N)N)NC(=O)[C@H](Cc1c[nH]c2ccccc12)NC(=O)[C@H](CCCN=C(N)N)NC(=O)[C@@H](N)Cc1c[nH]c2ccccc12` (H-WRWR-NH2): the MIC in the data set on Staphylococcus aureus [7] is 45.6 µM (≈ 32 µg/mL); in data set [8], 11.4 µM (≈ 8 µg/mL); in the data set on Pseudomonas aeruginosa, 45.6 µM (≈ 32 µg/mL); with Escherichia coli [9], 45.6 µM (≈ 32 µg/mL).

As for H-WRWRWR-NH2 [listing 2 of 2 here], the HC10 in data set [5] is greater than 245.2 µM.

Take `CC[C@H](C)[C@H](NC(=O)[C@H](CCCCN)NC(=O)[C@H](CCC(=O)O)NC(=O)[C@H](CCCCN)NC(=O)[C@H](CO)NC(=O)[C@H](CCCCN)NC(=O)[C@H](CCCNC(=N)N)NC(=O)[C@H](Cc1ccccc1)NC(=O)[C@H](Cc1ccccc1)NC(=O)[C@H](CC(=O)O)NC(=O)CNC(=O)[C@H](CC(C)C)NC(=O)[C@@H](N)CC(C)C)C(=O)NCC(=O)N[C@@H](CCCCN)C(=O)N[C@@H](CCC(=O)O)C(=O)N[C@@H](Cc1ccccc1)C(=O)N[C@@H](CCCCN)C(=O)N[C@@H](CCCNC(=N)N)C(=O)N[C@H](C(=O)N[C@H](C(=O)N[C@@H](CCC(N)=O)C(=O)N[C@@H](CCCNC(=N)N)C(=O)N[C@H](C(=O)N[C@@H](CCCCN)C(=O)N[C@@H](CC(=O)O)C(=O)N[C@@H](Cc1ccccc1)C(=O)N[C@@H](CC(C)C)C(=O)N[C@@H](CCCNC(=N)N)C(=O)N[C@@H](CC(N)=O)C(=O)N[C@@H](CC(C)C)C(=O)N[C@H](C(=O)N1CCC[C@H]1C(=O)N[C@@H](CCCNC(=N)N)C(=O)N[C@H](C(=O)N[C@@H](CCC(=O)O)C(=O)N[C@@H](CO)C(=O)O)[C@@H](C)O)C(C)C)[C@@H](C)CC)C(C)C)[C@@H](C)CC` [CATHELICIDIN]: the outcome in the data set on Staphylococcus aureus [10] and with Escherichia coli [11] was Active. Also, the minimum inhibitory concentration (MIC) in the data set with Staphylococcus aureus [3] is greater than 7.1 µM; in the data set on Staphylococcus aureus [4], greater than 7.1 µM; in the data set on Staphylococcus aureus [6], greater than 7.1 µM; with Staphylococcus aureus [7] it was 3.6 µM (≈ 16.2 µg/mL); in data set [8], 14.2 µM (≈ 63.8 µg/mL); in the data set with Pseudomonas aeruginosa it was 7.1 µM (≈ 31.9 µg/mL). For the same compound, the MIC with Escherichia coli [9] was 7.1 µM (≈ 31.9 µg/mL). Further, the HC10 in [5] is 36.7 µM.

With `N=C(N)NCCC[C@H](NC(=O)[C@H](Cc1c[n+](CCCC2CCCCC2)cn1CCCC1CCCCC1)NC(=O)[C@@H](N)CCCNC(=N)N)C(N)=O`, the outcome in the data set on Staphylococcus aureus [10] and in the data set with Escherichia coli [11] was Active. Also, the “growth inhibition (GI)” value with Staphylococcus aureus [1] and with Escherichia coli [2] was “Active” each time. The MIC with Staphylococcus aureus [3] stood at 5.2 µM; in the data set on Staphylococcus aureus [4], 5.2 µM; in the data set on Staphylococcus aureus [6], 5.2 µM; in the data set with Staphylococcus aureus [7] it was 5.6 µM; in data set [8] it was 5.6 µM; with Pseudomonas aeruginosa, 11.2 µM. Besides, the minimal inhibitory concentration (MIC) in the data set on Escherichia coli [9] came to 5.6 µM. In addition, the HC10 in [5] is greater than 357.8 µM.

Turning to `N=C(N)NCCC[C@H](NC(=O)[C@H](CCCNC(=N)N)NC(=O)[C@@H](N)Cc1c[n+](CCCC2CCCCC2)cn1CCCC1CCCCC1)C(N)=O`, the result in the data set with Staphylococcus aureus [10] and in the data set on Escherichia coli [11] was Active. In addition, the “growth inhibition (GI)” value with Staphylococcus aureus [1] and in the data set with Escherichia coli [2] was “Active” each time. Further, the minimum inhibitory concentration (MIC) in the data set on Staphylococcus aureus [3] stood at 5.6 µM; in the data set on Staphylococcus aureus [4], 5.6 µM; in the data set on Staphylococcus aureus [6], 5.6 µM; in the data set with Staphylococcus aureus [7], 2.8 µM; in [8] it was 2.8 µM; in the data set on Pseudomonas aeruginosa, 11.2 µM. In the data set with Escherichia coli [9], the MIC was found to be 5.6 µM. This compound also showed an HC10 in data set [5] greater than 357.7 µM.
